Source: ChEMBL document CHEMBL1130229, “Synthesis and antimalarial activity in vitro and in vivo of a new ferrocene-chloroquine analogue” (J Med Chem, 1997)

Columns and labels:
[1] = tested on: Plasmodium falciparum; test: In vitro antimalarial activity against Plasmodium falciparum FCM6; assay type: functional, organism-based
Outline: (§1)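 Young trophozoite-stage P. falciparum cultures were exposed to drug at 0.001–10 μg/mL for 48 h, in triplicate. [³H]hypoxanthine uptake by schizonts was measured by scintillation counting, with drug-free cultures as controls. IC50 was taken from the regression line through mean dpm between maximum and minimum values, and given as mean and SD over n experiments.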

[2] = tested on: Plasmodium falciparum; test: In vitro antimalarial activity against Plasmodium falciparum FG2 parasite; assay type: functional, organism-based; outline: as §1
[3] = tested on: Plasmodium falciparum; test: In vitro antimalarial activity against Plasmodium falciparum FG4; assay type: functional, organism-based; outline: as §1
[4] = Compound was tested antimalarial activity in mice (Mus musculus), infected with Plasmodium berghei N., activity is expressed as the mortality rate at a concentration of 10 mg/kg. in experiment 1; 0 out of 5; assay type: ADME, organism-based; set-up: dose 10 mg/kg; settings: in vivo
[5] = tested on: Plasmodium falciparum; test: In vitro antimalarial activity against Plasmodium falciparum FG3; assay type: functional, organism-based; outline: as §1
[6] = tested on: Plasmodium falciparum; test: In vitro antimalarial activity against Plasmodium falciparum FG1; assay type: functional, organism-based; outline: as §1
[7] = Compound was tested antimalarial activity in mice (Mus musculus), infected with Plasmodium berghei N., activity is expressed as the mortality rate at a concentration of 1 mg/kg. in experiment 1; 5 out of 5; assay type: ADME, organism-based; set-up: dose 1 mg/kg; settings: in vivo
[8] = tested on: Plasmodium falciparum; test: In vitro antimalarial activity against Plasmodium falciparum SGE2; assay type: functional, organism-based; outline: as §1
[9] = tested on: Plasmodium falciparum; test: In vitro antimalarial activity against Plasmodium falciparum FCM17 parasite; assay type: functional, organism-based; outline: as §1
[10] = tested on: Mus musculus; test: Compound was tested for the antimalarial activity in mice (Mus musculus), infected with Plasmodium yoelii NS., activity is expressed as the percent of parasitaemia observed in mice (Mus musculus) at end of 4-day test at a concentration of 10 mg/kg in experiment 2; assay type: functional, organism-based; set-up: dose 10 mg/kg
Outline: (§2)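 4-day suppressive test in female Swiss mice (25 g), infected at day 0 with 10⁷ parasitized RBC from a donor at 20–30% parasitemia. Drug given subcutaneously in PBS once daily, days 0–3; dose in chloroquine base equivalents. Controls received PBS. Parasitemia was counted on 1000 RBC in Giemsa-stained thin films at day 4 and expressed as percent of control-mouse parasitemia.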

[11] = tested on: Mus musculus; test: Compound was tested for the antimalarial activity in mice (Mus musculus), infected with Plasmodium yoelii NS., activity is expressed as the percent of parasitaemia observed in mice (Mus musculus) at end of 4-day test at a concentration of 1 mg/kg in experiment 1; assay type: functional, organism-based; set-up: dose 1 mg/kg; outline: as §2
[12] = tested on: Mus musculus; test: Compound was tested for the antimalarial activity in mice (Mus musculus), infected with Plasmodium berghei N., activity is expressed as the percent of parasitaemia observed in mice (Mus musculus) at end of 4-day test at a concentration of 10 mg/kg in experiment 1; assay type: functional, organism-based; set-up: dose 10 mg/kg; outline: as §2
[13] = tested on: Mus musculus; test: Compound was tested for the antimalarial activity in mice (Mus musculus), infected with Plasmodium berghei N., activity is expressed as the percent of parasitaemia observed in mice (Mus musculus) at end of 4 day test at a concentration of 1 mg/kg in experiment 1; assay type: functional, organism-based; set-up: dose 1 mg/kg; outline: as §2
[14] = tested on: Mus musculus; test: Compound was tested for the antimalarial activity in mice (Mus musculus), infected with Plasmodium yoelii NS., activity is expressed as the percent of parasitaemia observed in mice (Mus musculus) at end of 4-day test at a concentration of 1 mg/kg in experiment 2; assay type: functional, organism-based; set-up: dose 1 mg/kg; outline: as §2
[15] = tested on: Mus musculus; test: Compound was tested for the antimalarial activity in mice (Mus musculus), infected with Plasmodium yoelii NS., activity is expressed as the percent of parasitaemia observed in mice (Mus musculus) at end of 4-day test at a concentration of 10 mg/kg in experiment 1; assay type: functional, organism-based; set-up: dose 10 mg/kg; outline: as §2
[16] = tested on: Mus musculus; test: Compound was tested for the antimalarial activity in mice (Mus musculus), infected with Plasmodium berghei N., activity is expressed as the percent of parasitaemia observed in mice (Mus musculus) at end of 4 day test at a concentration of 10 mg/kg in experiment 2; assay type: functional, organism-based; set-up: dose 10 mg/kg; outline: as §2
[17] = tested on: Mus musculus; test: Compound was tested for the antimalarial activity in mice (Mus musculus), infected with Plasmodium berghei N., activity is expressed as the percent of parasitaemia observed in mice (Mus musculus) at end of 4-day test at a concentration of 1 mg/kg in experiment 2; assay type: functional, organism-based; set-up: dose 1 mg/kg; outline: as §2
[18] = tested on: Mus musculus; test: Antimalarial activity in mice (Mus musculus), infected with Plasmodium yoelii NS. activity is expressed as the percent of parasitaemia observed in mice (Mus musculus) at end of 4-day test at a concentration of 10 mg/kg in experiment 2; assay type: functional; outline: as §2
[19] = tested on: Mus musculus; test: Antimalarial activity in mice (Mus musculus), infected with Plasmodium berghei N. activity is expressed as the percent of parasitaemia observed in mice (Mus musculus) at end of 4-day test at a concentration of 1 mg/kg in experiment 1; assay type: functional; outline: as §2
[20] = tested on: Mus musculus; test: Antimalarial activity in mice (Mus musculus), infected with Plasmodium berghei N. activity is expressed as the percent of parasitaemia observed in mice (Mus musculus) at end of 4-day test at a concentration of 10 mg/kg in experiment 1; assay type: functional; outline: as §2
[21] = tested on: Mus musculus; test: Antimalarial activity in mice (Mus musculus), infected with Plasmodium yoelii NS., activity is expressed as the percent of parasitaemia observed in mice (Mus musculus) at end of 4 day test at a concentration of 1 mg/kg in experiment 2; assay type: functional; outline: as §2
[22] = tested on: Mus musculus; test: Antimalarial activity in mice (Mus musculus), infected with Plasmodium berghei N. activity is expressed as the percent of parasitaemia observed in mice (Mus musculus) at end of 4-day test at a concentration of 10 mg/kg in experiment 2; assay type: functional; outline: as §2
[23] = tested on: Mus musculus; test: Antimalarial activity in mice (Mus musculus), infected with Plasmodium yoelii NS., activity is expressed as the percent of parasitaemia observed in mice (Mus musculus) at end of 4-day test at a concentration of 10 mg/kg in experiment 1; assay type: functional; outline: as §2
[24] = tested on: Mus musculus; test: Antimalarial activity in mice (Mus musculus), infected with Plasmodium berghei N. activity is expressed as the percent of parasitaemia observed in mice (Mus musculus) at end of 4-day test at a concentration of 1 mg/kg in experiment 2; assay type: functional; outline: as §2
[25] = tested on: Mus musculus; test: Antimalarial activity in mice (Mus musculus), infected with Plasmodium yoelii NS. activity is expressed as the percent of parasitaemia observed in mice (Mus musculus) at end of 4-day test at a concentration of 1 mg/kg in experiment 1; assay type: functional; outline: as §2

## 7-Chloro-4-[[[2-[(N,N-methyl amino)]ferrocenyl]methyl]amino]quinoline; bis-(2,3-Dihydroxy-succinic acid) [listing 1 of 2 here]
[1]
  IC50: 0.061 µg/mL
[2]
  IC50: 0.059 µg/mL
[3]
  IC50: 0.057 µg/mL
[4]
  Mortality: 0
[5]
  IC50: 0.095 µg/mL
[6]
  IC50: 0.067 µg/mL
[7]
  Mortality: 5
[8]
  IC50: 0.16 µg/mL
[9]
  IC50: 0.177 µg/mL

## 7-Chloro-4-[[[2-[(N,N-methyl amino)]ferrocenyl]methyl]amino]quinoline; bis-(2,3-Dihydroxy-succinic acid) [listing 2 of 2 here]
[10]
  Parasitemia: 0%
[11]
  Parasitemia: 125%
[12]
  Parasitemia: 0%
[13]
  Parasitemia: 75.5%
[14]
  Parasitemia: 109%
[15]
  Parasitemia: 0.3%
[16]
  Parasitemia: 0%
[17]
  Parasitemia: 75.8%

## CCN(CC)CCCC(C)Nc1ccnc2cc(Cl)ccc12 (stereo not given) [CHLOROQUINE]
[18]
  Parasitemia: 0%
[19]
  Parasitemia: 69.2%
[20]
  Parasitemia: 2.08%
[21]
  Parasitemia: 76.6%
[22]
  Parasitemia: 0.59%
[23]
  Parasitemia: 0%
[24]
  Parasitemia: 60.1%
[25]
  Parasitemia: 64.7%
